Results: ChEMBL document CHEMBL1938233, “2-Oxo-N-aryl-1,2,3,4-tetrahydroquinoline-6-sulfonamides as activators of the tumor cell specific M2 isoform of pyruvate kinase” (Bioorg Med Chem Lett, 2011)
pEC50: −log10 of the molar value. Calls of active or inactive are those of the source. The calls are words filed in the database; no cut-off is given here.

Assays:
Pyruvate kinase PKM [1] = target: T1, Pyruvate kinase PKM (Homo sapiens, UniProt P14618); assay: Activation of human PKM2 assessed as ATP product formation at 57 uM after 1 hr by luminescent pyruvate-kinase luciferase coupled assay
Outline: (§1)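 Luminescent pyruvate kinase–luciferase coupled assay. AC50 is the mean of three separate experiments. Maximum response is % activation at 57 μM compound, normalized as described in the supporting information.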
Target sequence in this assay (P14618 2-531 limits assumed): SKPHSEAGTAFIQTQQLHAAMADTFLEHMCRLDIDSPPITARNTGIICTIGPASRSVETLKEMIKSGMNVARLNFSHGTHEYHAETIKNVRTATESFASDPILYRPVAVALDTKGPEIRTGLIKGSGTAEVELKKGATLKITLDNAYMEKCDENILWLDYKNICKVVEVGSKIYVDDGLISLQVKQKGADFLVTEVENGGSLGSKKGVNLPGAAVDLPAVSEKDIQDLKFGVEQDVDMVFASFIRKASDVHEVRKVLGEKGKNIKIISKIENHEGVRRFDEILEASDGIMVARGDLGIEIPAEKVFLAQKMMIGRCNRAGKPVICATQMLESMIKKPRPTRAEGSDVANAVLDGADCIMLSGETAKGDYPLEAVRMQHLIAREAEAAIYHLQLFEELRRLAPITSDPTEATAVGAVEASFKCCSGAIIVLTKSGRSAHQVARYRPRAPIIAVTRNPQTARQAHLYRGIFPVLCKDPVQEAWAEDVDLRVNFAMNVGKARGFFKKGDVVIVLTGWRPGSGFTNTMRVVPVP

Pyruvate kinase PKM [2] = target: T1, Pyruvate kinase PKM; assay: Activation of human PKM2 assessed as ATP product formation at 57 µM after 1 hr by luminescent pyruvate kinase-luciferase coupled assay
Target sequence in this assay (P14618 2-531 limits assumed): as above

Pyruvate kinase PKM [3] = target: T1, Pyruvate kinase PKM; assay: Activation of human PKM2 assessed as ATP product formation after 1 hr by luminescent pyruvate kinase-luciferase coupled assay; outline: as §1
Liver = assay: Half life in mouse liver microsomes at 2 uM after 2 mins by LC/MS/MS analysis; assay type: ADME, Microsome
Liver microsomes = assay: Half life in human liver microsomes at 2 uM after 2 mins by LC/MS/MS analysis; assay type: ADME, Microsome
[4] = Apparent permeability from basolateral to apical side of human Caco2 cells at pH 7.4 after 2 hrs by LC/MS/MS analysis; assay type: ADME, cell-based; conditions: Caco-2, pH 7.4
[5] = target: Pyruvate kinase PKLR (Homo sapiens) (UniProt P30613); assay: Activation of PKLR assessed as ATP product formation at 57.5 uM after 1 hr by luminescent pyruvate kinase-luciferase coupled assay
Pyruvate kinase PKLR (Homo sapiens), sequence (P30613 whole entry, looked up): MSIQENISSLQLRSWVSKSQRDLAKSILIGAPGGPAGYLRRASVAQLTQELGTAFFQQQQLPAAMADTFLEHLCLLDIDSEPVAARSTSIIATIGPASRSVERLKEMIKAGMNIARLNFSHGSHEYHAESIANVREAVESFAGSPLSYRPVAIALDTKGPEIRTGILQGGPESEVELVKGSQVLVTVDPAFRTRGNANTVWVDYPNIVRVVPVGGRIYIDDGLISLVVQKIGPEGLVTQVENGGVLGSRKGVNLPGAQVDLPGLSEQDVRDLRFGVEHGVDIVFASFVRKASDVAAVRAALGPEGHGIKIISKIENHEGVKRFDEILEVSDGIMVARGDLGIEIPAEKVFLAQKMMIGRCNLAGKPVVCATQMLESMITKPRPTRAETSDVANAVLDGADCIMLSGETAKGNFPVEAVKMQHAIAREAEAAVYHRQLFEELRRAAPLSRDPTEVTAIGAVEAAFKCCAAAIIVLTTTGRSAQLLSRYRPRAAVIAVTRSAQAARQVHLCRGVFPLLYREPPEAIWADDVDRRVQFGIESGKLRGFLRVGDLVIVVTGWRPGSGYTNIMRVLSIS

Caco-2 = assay: Efflux ratio of permeability from basolateral to apical side over apical to basolateral side in human Caco2 cells at pH 7.4 after 2 hrs by LC/MS/MS analysis; conditions: caco-2, pH 7.4, 2 h
[6] = Apparent permeability from apical to basolateral side of human Caco2 cells at pH 7.4 after 2 hrs by LC/MS/MS analysis; assay type: ADME, cell-based; conditions: Caco-2, pH 7.4
[7] = Aqueous kinetic solubility of the compound in PBS buffer; assay type: physicochemical

**Q.** With Cc1cc(NS(=O)(=O)c2ccc3c(c2)CCC(=O)N3)ccc1Cl as the compound, how does the Emax (Pyruvate kinase PKM [1]) read?
**A.** 121%

**Q.** With O=C1CCc2cc(S(=O)(=O)Nc3cccc(C(F)(F)F)c3)ccc2N1 as the compound, how does the Emax (Pyruvate kinase PKM [1]) read?
**A.** 109%

**Q.** Which Emax (Pyruvate kinase PKM [2]) does the source give for Cc1ccc(NS(=O)(=O)c2cc3c(cc2Cl)CCC(=O)N3)cc1Cl here?
**A.** 109%

**Q.** With Cc1ccc(NS(=O)(=O)c2cc3c(cc2N[C@H](C)CO)NC(=O)CC3)cc1C as the compound, how does the pEC50 (Pyruvate kinase PKM [3]) read?
**A.** 6.06

**Q.** And the Emax (Pyruvate kinase PKM [2])?
**A.** 108%

**Q.** With Cc1ccc(NS(=O)(=O)c2ccc3c(c2)N(C)CCO3)cc1C as the compound, how does the Emax (Pyruvate kinase PKM [2]) read?
**A.** 81%

**Q.** Which results are given for CNc1cc2c(cc1S(=O)(=O)Nc1ccc(C)c(C)c1)CCC(=O)N2?
**A.** t1/2 (Liver): 19.1 min; t1/2 (Liver microsomes): 19.7 min; Emax (Pyruvate kinase PKM [2]): 102%

**Q.** For Cc1ccc(NS(=O)(=O)c2ccc3c(c2)CCC(=O)N3)cc1C, which t1/2 (Liver) is on record?
**A.** 17.3 min

**Q.** And the Papp B→A at 2 h [4]?
**A.** 122 nm/s

**Q.** And the Activity [5]?
**A.** < 25%

**Q.** And the pEC50 (Pyruvate kinase PKM [3])?
**A.** 6.10

**Q.** What about the t1/2 (Liver microsomes) of the same compound?
**A.** 6 min

**Q.** What about the Ratio (Caco-2) of the same compound?
**A.** 0.82

**Q.** And the Papp A→B at 2 h [6]?
**A.** 149 nm/s

**Q.** For CCN(CC)c1cc2c(cc1S(=O)(=O)Nc1ccc(C)c(C)c1)CCC(=O)N2, which Emax (Pyruvate kinase PKM [2]) is on record?
**A.** 106%

**Q.** With O=C1CCc2cc(S(=O)(=O)Nc3cccnc3)ccc2N1 as the compound, how does the Emax (Pyruvate kinase PKM [1]) read?
**A.** inactive

**Q.** With COc1cccc(NS(=O)(=O)c2ccc3c(c2)CCC(=O)N3)c1 as the compound, how does the Emax (Pyruvate kinase PKM [1]) read?
**A.** 115%

**Q.** Which Activity (Pyruvate kinase PKM [3]) does the source give for Cc1ccc(NS(=O)(=O)c2cc(N[C@@H](C)CO)cc3c2NC(=O)CC3)cc1Cl here?
**A.** inactive

**Q.** What does the source list for O=C1CCc2cc(S(=O)(=O)Nc3cccc(Cl)c3)ccc2N1?
**A.** pEC50 (Pyruvate kinase PKM [3]): 6.39; Emax (Pyruvate kinase PKM [1]): 104%

**Q.** Which Emax (Pyruvate kinase PKM [2]) does the source give for Cc1ccc(NS(=O)(=O)c2ccc3c(c2)NC(=O)CO3)cc1C here?
**A.** 81%

**Q.** For Cc1ccc(NS(=O)(=O)c2ccc(F)cc2)cc1C, which Emax (Pyruvate kinase PKM [2]) is on record?
**A.** inactive

**Q.** With COc1cccc(Cn2ncc3c4sc([S+](C)[O-])cc4n(C)c3c2=O)c1 (stereo not drawn) as the compound, how does the pEC50 (Pyruvate kinase PKM [3]) read?
**A.** 7.14

**Q.** For Cc1ccc(NS(=O)(=O)c2cc3c(cc2C)NC(=O)CO3)cc1C, which Emax (Pyruvate kinase PKM [2]) is on record?
**A.** 111%

**Q.** Which Emax (Pyruvate kinase PKM [2]) does the source give for Cc1ccc(NS(=O)(=O)c2cc3c(cc2NCC(C)(C)O)NC(=O)CC3)cc1C here?
**A.** 83%

**Q.** Which t1/2 (Liver) does the source give for Cc1ccc(NS(=O)(=O)c2cc3c(cc2N(C)C)NC(=O)CC3)cc1C here?
**A.** 21.7 min

**Q.** What about the t1/2 (Liver microsomes) of the same compound?
**A.** 19.4 min

**Q.** What about the Emax (Pyruvate kinase PKM [2]) of the same compound?
**A.** 129%

**Q.** Which Emax (Pyruvate kinase PKM [2]) does the source give for CC(=O)N1CCc2cc(S(=O)(=O)Nc3ccc(C)c(C)c3)ccc21 here?
**A.** 96%

**Q.** With Cc1ccc(NS(=O)(=O)c2cc(N[C@@H](C)CO)cc3c2NC(=O)CC3)cc1C as the compound, how does the Activity (Pyruvate kinase PKM [3]) read?
**A.** inactive

**Q.** For Cc1ccc(NS(=O)(=O)c2cccc(Cl)c2)cc1C, which Emax (Pyruvate kinase PKM [2]) is on record?
**A.** 71%

**Q.** Which Emax (Pyruvate kinase PKM [2]) does the source give for Cc1ccc(NS(=O)(=O)c2cc3c(cc2Cl)NC(=O)CO3)cc1C here?
**A.** 80%

**Q.** Which Emax (Pyruvate kinase PKM [1]) does the source give for O=C1CCc2cc(S(=O)(=O)Nc3cccc(-c4ccccc4)c3)ccc2N1 here?
**A.** inactive

**Q.** For O=C1CCc2cc(S(=O)(=O)Nc3ccc4c(c3)OCCO4)ccc2N1, which Emax (Pyruvate kinase PKM [1]) is on record?
**A.** 100%

**Q.** With Cc1ccc(NS(=O)(=O)c2ccc3c(c2)CC(=O)N3)cc1C as the compound, how does the Emax (Pyruvate kinase PKM [2]) read?
**A.** 57%

**Q.** Which Kinetic_solubility [7] does the source give for Cc1ccc(NS(=O)(=O)c2cc3c(cc2NC(C)CO)NC(=O)CC3)cc1C (racemic) here?
**A.** > 120 µM

**Q.** And the pEC50 (Pyruvate kinase PKM [3])?
**A.** 6.64

**Q.** And the Emax (Pyruvate kinase PKM [2])?
**A.** 124%

**Q.** For O=C1CCc2cc(S(=O)(=O)Nc3ccc(Cl)c(Cl)c3)ccc2N1, which Emax (Pyruvate kinase PKM [1]) is on record?
**A.** 95%

**Q.** For Cc1ccc(NS(=O)(=O)c2cc3c(cc2NCCO)NC(=O)CC3)cc1C, which Emax (Pyruvate kinase PKM [2]) is on record?
**A.** 132%

**Q.** For Cc1ccc(NS(=O)(=O)c2ccc3c(c2)CCC(=O)N3)cc1, which Emax (Pyruvate kinase PKM [1]) is on record?
**A.** 102%

**Q.** With Cc1ccc(NS(=O)(=O)c2ccc3ccccc3c2)cc1C as the compound, how does the Emax (Pyruvate kinase PKM [2]) read?
**A.** 69%

**Q.** What does the source list for O=C1CCc2cc(S(=O)(=O)Nc3ccc(F)c(Cl)c3)ccc2N1?
**A.** pEC50 (Pyruvate kinase PKM [3]): 6.54; Emax (Pyruvate kinase PKM [1]): 123%

**Q.** With Cc1ccc(NS(=O)(=O)c2cc3c(cc2N[C@@H](C)CO)NC(=O)CC3)cc1Cl as the compound, how does the t1/2 (Liver) read?
**A.** 22.9 min

**Q.** And the Papp B→A at 2 h [4]?
**A.** 119 nm/s

**Q.** What about the Activity [5] of the same compound?
**A.** < 25%

**Q.** And the pEC50 (Pyruvate kinase PKM [3])?
**A.** 7.22

**Q.** What about the t1/2 (Liver microsomes) of the same compound?
**A.** 30.4 min

**Q.** And the Ratio (Caco-2)?
**A.** 10.51

**Q.** What about the Papp A→B at 2 h [6] of the same compound?
**A.** 11.3 nm/s

**Q.** And the Emax (Pyruvate kinase PKM [2])?
**A.** 96%

**Q.** What does the source list for Cc1ccc(NS(=O)(=O)c2cc3c(cc2F)NC(=O)CC3)cc1Cl?
**A.** t1/2 (Liver): 54.1 min; Papp B→A at 2 h [4]: 62.4 nm/s; t1/2 (Liver microsomes): 22.9 min; Ratio (Caco-2): 1; Papp A→B at 2 h [6]: 62.2 nm/s; Emax (Pyruvate kinase PKM [2]): 112%

**Q.** For Cc1cc(NS(=O)(=O)c2ccc3c(c2)CCC(=O)N3)ccc1F, which Emax (Pyruvate kinase PKM [1]) is on record?
**A.** 128%

**Q.** With CC(=O)Nc1cccc(S(=O)(=O)Nc2ccc(C)c(C)c2)c1 as the compound, how does the Emax (Pyruvate kinase PKM [2]) read?
**A.** 58%

**Q.** With O=C1CCc2cc(S(=O)(=O)Nc3ccc(Cl)cc3)ccc2N1 as the compound, how does the Emax (Pyruvate kinase PKM [1]) read?
**A.** 106%

**Q.** With COc1ccc(NS(=O)(=O)c2ccc3c(c2)CCC(=O)N3)cc1 as the compound, how does the Emax (Pyruvate kinase PKM [1]) read?
**A.** 85%

**Q.** With Cc1ccc(NS(=O)(=O)c2cc3c(cc2-c2ccccc2)NC(=O)CO3)cc1C as the compound, how does the Emax (Pyruvate kinase PKM [2]) read?
**A.** inactive

**Q.** For CC(=O)Nc1ccc(S(=O)(=O)Nc2ccc(C)c(C)c2)cc1, which Emax (Pyruvate kinase PKM [2]) is on record?
**A.** < 40%

**Q.** With O=C1CCc2cc(S(=O)(=O)Nc3cccc(F)c3)ccc2N1 as the compound, how does the pEC50 (Pyruvate kinase PKM [3]) read?
**A.** 6.10

**Q.** What about the Emax (Pyruvate kinase PKM [1]) of the same compound?
**A.** 101%
